The text below walks through data of ChEMBL document CHEMBL1671635, “Effect of protein binding on the pharmacological activity of highly bound antibiotics” (Antimicrob Agents Chemother, 2008).

The test system of data set [1] is Plasma. Kind of data set: Protein binding in pooled human plasma by microdialysis. Format: ADME, cell-free. A digest of the protocol:
(§1)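 In vitro microdialysis at 20, 40, 80, 160 and 320 μg/ml drug, in triplicate, at 37°C. Matrices were THB with 40 g/liter BSA or HSA, pooled adult bovine serum, or untreated pooled human plasma. Probes were perfused with lactated Ringer at 2.0 μl/min, with recovery set in Ringer alone. Samples were taken over a 30-min period and assayed by HPLC-UV. Binding = 1 − dialysate/(recovery × total).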

The target of data set [2] is Albumin (Homo sapiens, UniProt P02768). The data set can be described thus: Binding affinity to human serum albumin in THB medium containing 40 g/L HSA. Particulars: human serum albumin (40 g/L) in THB medium, read-out: PB (converted). Format: ADME. A digest of the protocol:
as §1

For data set [3], the target named is T1, Albumin (Bos taurus, UniProt P02769). The data set can be described thus: Binding affinity to pooled adult bovine serum albumin. Particulars: cattle, read-out: PB (converted). It counts as ADME. The procedure, abridged:
as §1

Data set [4] concerns the target T1, Albumin. The data set can be described thus: Binding affinity to bovine serum albumin in THB medium containing 40 g/L BSA. It counts as ADME. Particulars: cattle, bovine serum albumin (40 g/L) in THB medium; read-out: PB (converted). A digest of the protocol: as §1
Data set [5] concerns Escherichia coli. Kind of data set: Antimicrobial activity against Escherichia coli ATCC 25922 by serial dilution twofold broth microdilution method. Format: functional. Particulars: in the assay text read “macrodilution” for “microdilution”. A digest of the protocol: (§2)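 Broth macrodilution, serial twofold dilutions, run per CLSI guidelines. Media were MHB (E. coli) or THB (S. pneumoniae), used with or without 40 g/liter BSA or HSA; supplemented broth was 0.2-μm filtered and adjusted to pH 7.4. Inoculum came from overnight 5% sheep blood agar colonies set to 0.5 McFarland in saline and diluted in broth to ~5 × 10⁵ CFU/ml. Six determinations; values reported as modes.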
For orientation: In broth dilution the organism is exposed to a series of concentrations in liquid medium.

The test system of data set [6] is Escherichia coli. Kind of data set: Antimicrobial activity against Escherichia coli ATCC 25922 by serial dilution twofold broth microdilution method in presence of 40 g/L bovine serum albumin. It counts as functional. Particulars: in the assay text read “macrodilution” for “microdilution”. A digest of the protocol: as §2
For data set [7], the system named is Streptococcus pneumoniae. Kind of data set: Antimicrobial activity against penicillin-sensitive Streptococcus pneumoniae ATCC 6303 by serial dilution twofold broth microdilution method. Particulars: in the assay text read “macrodilution” for “microdilution”. It counts as functional. A digest of the protocol:
as §2

Data set [8] concerns Streptococcus pneumoniae. The data set can be described thus: Antimicrobial activity against penicillin-sensitive Streptococcus pneumoniae ATCC 6303 by serial dilution twofold broth microdilution method in presence of 40 g/L bovine serum albumin. Format: functional. Particulars: in the assay text read “macrodilution” for “microdilution”. The procedure, abridged:
as §2

The subject of data set [9] is Streptococcus pneumoniae. The data set can be described thus: Antimicrobial activity against penicillin-sensitive Streptococcus pneumoniae ATCC 6303 by serial dilution twofold broth microdilution method in presence of 40 g/L human serum albumin. It counts as functional. Particulars: in the assay text read “macrodilution” for “microdilution”. A digest of the protocol:
as §2

Data set [10] deals with Escherichia coli. The data set can be described thus: Bactericidal activity against Escherichia coli ATCC 25922 at 8 times MIC after 24 hrs by time kill analysis. Format: functional, organism-based.
The test system of data set [11] is Streptococcus pneumoniae. Kind of data set: Bactericidal activity against penicillin-sensitive Streptococcus pneumoniae ATCC 6303 at 8 times MIC after 24 hrs by time kill analysis. It counts as functional, organism-based.
For data set [12], the system named is Escherichia coli. The data set can be described thus: Antimicrobial activity against Escherichia coli ATCC 25922 assessed as maximum killing rate constant. It counts as functional. A digest of the protocol: (§3)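 Constant-concentration time-kill curves, 6 h, in triplicate. […] Inoculum of ~5 × 10⁵ CFU/ml was grown 2 h before drug was added. Samples taken 0–6 h were counted by droplet plating after 20–24 h at 37°C. A two-compartment model (susceptible plus persister cells) was fitted simultaneously across conditions to obtain growth and maximal kill rate constants.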

Data set [13] concerns Streptococcus pneumoniae. The data set can be described thus: Antimicrobial activity against penicillin-sensitive Streptococcus pneumoniae ATCC 6303 assessed as maximum killing rate constant. Format: functional. A digest of the protocol:
as §3

In data set [14] the test system is Escherichia coli. Kind of data set: Antimicrobial activity against Escherichia coli ATCC 25922 assessed as growth rate constant. It counts as functional. A digest of the protocol:
as §3

The subject of data set [15] is Streptococcus pneumoniae. Kind of data set: Antimicrobial activity against penicillin-sensitive Streptococcus pneumoniae ATCC 6303 assessed as growth rate constant. Format: functional. A digest of the protocol:
as §3

Data set [16] is described as follows: Plasma protein binding in healthy human 1t […], iv administered as single dose by LC-MS-MS method. Format: ADME, organism-based. Particulars: read-out: PPB (converted).
The test system of data set [17] is Escherichia coli. The data set can be described thus: Antimicrobial activity against Escherichia coli ATCC 25922. It counts as functional, organism-based. A digest of the protocol: as §2
The subject of data set [18] is Escherichia coli. Kind of data set: Antimicrobial activity against Escherichia coli ATCC 25922 in presence of bovine serum albumin. Format: functional, organism-based. The procedure, abridged: as §2
Data set [19] relates to Escherichia coli. The data set can be described thus: Antimicrobial activity against Escherichia coli ATCC 25922 by in presence of human serum albumin. It counts as functional, organism-based. The procedure, abridged: as §2
The test system of data set [20] is Streptococcus pneumoniae. The data set can be described thus: Antimicrobial activity against penicillin-sensitive Streptococcus pneumoniae ATCC 6303. Format: functional, organism-based. The procedure, abridged:
as §2

For data set [21], the system named is Streptococcus pneumoniae. Kind of data set: Antimicrobial activity against penicillin-sensitive Streptococcus pneumoniae ATCC 6303 in presence of bovine serum albumin. Format: functional, organism-based. The procedure, abridged: as §2
The test system of data set [22] is Streptococcus pneumoniae. Kind of data set: Antimicrobial activity against penicillin-sensitive Streptococcus pneumoniae ATCC 6303 in presence of human serum albumin. Format: functional, organism-based. The procedure, abridged:
as §2

Data set [23] has as its system Escherichia coli. Kind of data set: Antimicrobial activity against Escherichia coli ATCC 25922 by serial dilution twofold broth macrodilution method in presence of 40 g/L human serum albumin.
The nature of data set [24]: Plasma protein binding in human at < 100 ug/ml. Format: ADME, cell-free. Particulars: read-out: PPB (converted).
Data set [25] deals with Plasma. The data set can be described thus: Plasma protein binding in human at 400 ug/ml. Format: ADME, cell-free.
The test system of data set [26] is Escherichia coli. The data set can be described thus: Bactericidal activity against Escherichia coli ATCC 25922 at 8 times MIC after 24 hrs by time kill analysis in presence of 40 g/L human serum albumin. Format: functional, organism-based.
In data set [27] the test system is Streptococcus pneumoniae. Kind of data set: Bactericidal activity against penicillin-sensitive Streptococcus pneumoniae ATCC 6303 at 8 times MIC after 24 hrs by time kill analysis in presence of 40 g/L human serum albumin. It counts as functional, organism-based.
Data set [28] has as its system Escherichia coli. The data set can be described thus: Bactericidal activity against Escherichia coli ATCC 25922 at 8 times MIC after 6 hrs by time kill analysis in presence of 40 g/L bovine serum albumin.
Data set [29] concerns Streptococcus pneumoniae. The data set can be described thus: Bactericidal activity against penicillin-sensitive Streptococcus pneumoniae ATCC 6303 at 8 times MIC after 6 hrs by time kill analysis in presence of 40 g/L bovine serum albumin.

Values after ≈ are worked out from the molar mass of the structure shown. Active and inactive are the calls of the source. The rule behind the calls is not given here.

T1 sequence (P02769 whole entry): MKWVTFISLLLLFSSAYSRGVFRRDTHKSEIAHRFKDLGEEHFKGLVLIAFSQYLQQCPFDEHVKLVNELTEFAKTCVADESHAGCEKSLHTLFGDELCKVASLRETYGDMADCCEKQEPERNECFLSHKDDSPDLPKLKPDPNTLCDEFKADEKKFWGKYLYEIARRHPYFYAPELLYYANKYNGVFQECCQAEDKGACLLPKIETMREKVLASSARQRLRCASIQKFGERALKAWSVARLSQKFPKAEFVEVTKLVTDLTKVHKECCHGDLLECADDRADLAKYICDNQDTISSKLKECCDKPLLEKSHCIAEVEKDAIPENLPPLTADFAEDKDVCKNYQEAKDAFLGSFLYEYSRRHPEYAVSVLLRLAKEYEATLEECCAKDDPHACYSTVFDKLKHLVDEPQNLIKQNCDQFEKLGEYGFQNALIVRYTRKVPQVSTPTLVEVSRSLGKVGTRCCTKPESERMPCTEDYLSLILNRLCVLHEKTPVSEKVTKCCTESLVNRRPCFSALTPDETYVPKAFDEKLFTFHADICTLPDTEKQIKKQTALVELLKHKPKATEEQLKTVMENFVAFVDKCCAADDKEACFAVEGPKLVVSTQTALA
Chain of Albumin (Homo sapiens, UniProt P02768) (P02768 whole entry): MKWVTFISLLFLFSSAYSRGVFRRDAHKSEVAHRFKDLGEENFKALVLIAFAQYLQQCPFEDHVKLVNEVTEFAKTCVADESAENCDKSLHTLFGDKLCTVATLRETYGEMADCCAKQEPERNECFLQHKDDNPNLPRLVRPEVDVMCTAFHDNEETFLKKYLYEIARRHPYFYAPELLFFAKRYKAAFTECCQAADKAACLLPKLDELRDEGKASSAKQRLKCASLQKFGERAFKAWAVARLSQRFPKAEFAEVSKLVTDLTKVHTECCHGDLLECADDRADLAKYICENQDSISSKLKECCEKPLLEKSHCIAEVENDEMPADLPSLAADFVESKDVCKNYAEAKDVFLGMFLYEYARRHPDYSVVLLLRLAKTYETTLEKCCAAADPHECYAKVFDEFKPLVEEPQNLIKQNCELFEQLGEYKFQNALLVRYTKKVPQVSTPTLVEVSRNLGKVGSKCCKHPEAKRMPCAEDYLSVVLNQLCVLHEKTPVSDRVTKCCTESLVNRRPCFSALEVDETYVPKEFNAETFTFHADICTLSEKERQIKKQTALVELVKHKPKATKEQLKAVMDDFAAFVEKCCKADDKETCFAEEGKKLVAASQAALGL

In turn, `C[C@@H](O)[C@H]1C(=O)N2C(C(=O)O)=C(S[C@@H]3CN[C@H](C(=O)Nc4cccc(C(=O)O)c4)C3)[C@H](C)[C@H]12` [ERTAPENEM] showed a PPB with Plasma [1] of 73.8%. In addition, the fraction unbound is 0.822 on Albumin [2], 0.617 at Albumin [3], 0.876 on Albumin [4] and 0.16 in data set [16]. In addition, the MIC came to 0.015 µg/mL (≈ 0.0315 µM) in the data set on Escherichia coli [5]; 0.015 µg/mL in the data set with Escherichia coli [6]; 0.025 µg/mL (≈ 0.0526 µM) in the data set on Streptococcus pneumoniae [7]; 0.025 µg/mL in the data set on Streptococcus pneumoniae [8]; 0.025 µg/mL in the data set on Streptococcus pneumoniae [9]; 0.03 µg/mL with Escherichia coli [23]. For the same compound, the result in the data set on Escherichia coli [10] and with Streptococcus pneumoniae [11] was Active. Also, the Kkmax worked out at 6.02 h⁻¹ in the data set on Escherichia coli [12] and 3.28 h⁻¹ in the data set with Streptococcus pneumoniae [13]. The Ks was 2.76 h⁻¹ in the data set with Escherichia coli [14] and 2.28 h⁻¹ with Streptococcus pneumoniae [15]. Further, the half-maximal effective concentration (EC50) is 0.01 µg/mL (≈ 0.021 µM) in the data set with Escherichia coli [17]; 0.02 µg/mL in the data set on Escherichia coli [18]; 0.014 µg/mL in the data set on Escherichia coli [19]; 10 ng/mL (≈ 0.021 µM) in the data set on Streptococcus pneumoniae [20]; 0.01 µg/mL in the data set on Streptococcus pneumoniae [21]; 0.019 µg/mL with Streptococcus pneumoniae [22].
In the case of `CO/N=C(\C(=O)N[C@@H]1C(=O)N2C(C(=O)O)=C(CSc3nc(=O)c(=O)[nH]n3C)CS[C@H]12)c1csc(N)n1` [CEFTRIAXONE], the PPB with Plasma [1] was determined as 76.8%; in the data set with Plasma [25], 60%. The fraction unbound was 0.431 at Albumin [2]; 0.693 on Albumin [3]; 0.798 at Albumin [4]; 0.1 in data set [24]; 0.17 in data set [16].
As to `CO/N=C(\C(=O)N[C@@H]1C(=O)N2C(C(=O)O)=C(CSc3nc(=O)c(O)nn3C)CS[C@H]12)c1csc(N)n1` [CEFTRIAXONE], the minimum inhibitory concentration (MIC) against Escherichia coli [5] was 0.064 µg/mL (≈ 0.115 µM); in the data set on Escherichia coli [6], 0.064 µg/mL; in the data set on Streptococcus pneumoniae [7] it was 0.01 µg/mL (≈ 0.018 µM); in the data set on Streptococcus pneumoniae [8] it was 0.02 µg/mL; in the data set on Streptococcus pneumoniae [9], 0.16 µg/mL; in the data set with Escherichia coli [23] it was 2 µg/mL. The outcome in the data set with Escherichia coli [10] and in the data set with Streptococcus pneumoniae [11] was Active. The result with Escherichia coli [26], with Streptococcus pneumoniae [27], with Escherichia coli [28] and in the data set on Streptococcus pneumoniae [29] was inactive. Also, the Kkmax in the data set with Escherichia coli [12] came to 6.34 h⁻¹; in the data set with Streptococcus pneumoniae [13] it was 3.59 h⁻¹. Further, the Ks with Escherichia coli [14] was found to be 2.4 h⁻¹; with Streptococcus pneumoniae [15] it was 1.56 h⁻¹. Also, the concentration for a half-maximal effect (EC50) in the data set on Escherichia coli [17] was determined as 0.027 µg/mL (≈ 0.0487 µM); in the data set on Escherichia coli [18], 0.057 µg/mL; in the data set on Escherichia coli [19], 1.1 µg/mL; in the data set on Streptococcus pneumoniae [20], 4 ng/mL (≈ 0.00721 µM); with Streptococcus pneumoniae [21] it was 0.015 µg/mL; in the data set with Streptococcus pneumoniae [22], 0.084 µg/mL.

Usually MIC stands for the lowest concentration that inhibits growth of the organism. One may read the EC50 as the concentration needed to bring the measured effect to its halfway point.
